The term LC50 denotes the concentration that kills 50% of the test population. A low value points to a more lethal substance.

The nature of series [1]: Toxicity in brine shrimp. The series is classed as organism-based. The following applies: artemia, in vivo.
Series [2] relates to A549. Description: Cytotoxicity against human A549 cells after 7 days by MTT assay. The series is classed as functional. The following applies: A549, 168 h, read-out: ED50 (the source's name). A digest of the protocol:
(§1)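 Seven-day MTT assay of each compound against the human solid tumour lines A-549 (lung carcinoma), MCF-7 (breast carcinoma) and HT-29 (colon adenocarcinoma), run at a cell culture core laboratory. Adriamycin served as the positive control. Values from separate runs of the cell culture assay were reported apart.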

The subject of series [3] is MCF7. Description: Cytotoxicity against human MCF7 cells after 7 days by MTT assay. The class given is functional. To be noted: MCF7, 168 h, read-out: ED50 (the source's name). A digest of the protocol:
as §1

Series [4] relates to HT-29. Description: Cytotoxicity against human HT-29 cells after 7 days by MTT assay. The class given is functional. The following applies: HT-29, 168 h, read-out: ED50 (the source's name). A digest of the protocol:
as §1

Converted amounts (≈) assume the structure as drawn. Some results are limits rather than exact numbers.

Consider `CCCCCCCCCC/C=C\CC[C@@H](O)[C@H]1CC[C@H]([C@H](O)CCCCC(O)CCCCC[C@@H](O)CC2=C[C@H](C)OC2=O)O1` (stereo not given in full) [XYLOMATENIN], for which the LC50 in series [1] was determined as 770 ng/mL (≈ 1.24 µM). For the same compound, the EC50 in series [2] was under 1 ng/mL; in series [3], 631 ng/mL (≈ 1.01 µM); in series [4], under 1 ng/mL.

On to `COc1cccc2c1C(=O)c1c(O)c3c(c(O)c1C2=O)C[C@@](O)(C(=O)CO)C[C@@H]3O[C@H]1C[C@H](N)[C@H](O)[C@H](C)O1` [DOXORUBICIN], for which the EC50 in series [2] was 1.1 ng/mL (≈ 0.00202 µM); in series [4], 2.7 ng/mL (≈ 0.00497 µM).

With `CCCCCCCCCC/C=C\CC[C@@H](O)[C@H]1CC[C@H]([C@H](O)CCCCCCC(O)CCC[C@@H](O)CC2=C[C@H](C)OC2=O)O1` (stereo not given in full) [XYLOPIEN], the LC50 in series [1] amounted to 871 ng/mL (≈ 1.4 µM). Moreover, the EC50 in series [2] is 3.64 ng/mL (≈ 0.00584 µM); in series [3], 7.11 ng/mL (≈ 0.0114 µM); in series [4], 7.26 ng/mL (≈ 0.0117 µM).

For the origin of these results see ChEMBL document CHEMBL1150072, “Two new bioactive monotetrahydrofuran Annonaceous acetogenins from the bark of Xylopia aromatica” (J Nat Prod, 1994).
